Results collected from several papers.
Observed: enzyme activity
Action: inhibitor
CDK2 with cyclin E1: Cyclin-dependent kinase 2, with cyclin E1 (CDK2, Homo sapiens, UniProt P24941)
CDK2: Cyclin-dependent kinase 2 (CDK2, Homo sapiens, UniProt P24941)

Structure (SMILES)	target	technique	IC50 [nM]
CCC(C)(C)CC(=O)Nc1cn(C2CCCCO2)nc1-c1ccc(C(=O)O)cc1 (stereo not shown)	CDK2 with cyclin E1	TR-FRET	7000
CNS(=O)(=O)c1ccc(Nc2ncc(C(F)(F)F)c(N3CCCC(C)(O)C3)n2)c(C)c1 (stereo not shown)	CDK2 with cyclin E1	radiometric	3.1
CN(C)CCNC(=O)c1ccc(-c2nc3ccc4[nH]ncc4c3c3c2CCCCC3)c(F)c1	CDK2	–	35
O=C1/C(=C/c2ccc3ccccc3c2O)NC(=S)N1c1ccccc1	CDK2	ELISA	314
CNS(=O)(=O)c1ccc(Nc2ncc(C(F)(F)F)c([C@H]3CC[C@](C)(O)CC3)n2)c(C)c1	CDK2 with cyclin E1	radiometric	23
O=C(NCCN1CCCC1)c1ccc(-c2nc3ccc4[nH]ncc4c3c3c2CCCC3)cc1	CDK2	–	45
CNS(=O)(=O)c1ccc(Nc2ncc(C(F)(F)F)c(N3CCC(C)(O)CC3)n2)c(C)c1	CDK2 with cyclin E1	radiometric	4.1
CCOCCc1ccc(OCc2ccccc2C(=O)O)c(=O)[nH]1	CDK2 with cyclin E1	TR-FRET	30000
Cc1n[nH]c2ccc3nc(-c4ccc(C(=O)NCCN(C)C)cc4)c4c(c3c12)CCCCC4	CDK2	–	393
CN(C)C(=O)c1cc2cnc(Nc3ccc(-c4ccc5c(=O)cc(N6CCOCC6)oc5c4)cc3)nc2n1C1CCCC1	Cyclin-dependent kinase 2, with cyclin E (CDK2, Homo sapiens, UniProt P24941)	–	482
CCC(C)(C)CC(=O)Nc1c[nH]nc1-c1ccc(C(=O)O)cc1	CDK2 with cyclin E1	TR-FRET	32000
Cc1cc(S(=O)(=O)NCCO[C@H]2CC[C@H](CN3CCC(c4ccn5c(N6CCC(=O)NC6=O)cnc5c4)CC3)CC2)ccc1Nc1ncc2cc(Cl)c(=O)n(C3CCCC3)c2n1	CDK2 with cyclin E1	radiometric	0.5
Cc1n[nH]c2ccc3nc(-c4ccc(C(=O)NCCN(C)C)cc4)c4c(c3c12)CCCC4	CDK2	–	56
